Most compounds without a hit are left out; they make up all but 2.9% or so of the library.
MEKK2mut PB1 HTS: MEK5 binding signal on mutant MEKK2 PB1, primary screen, biochemical, multiplex bead flow cytometry, Alexa488-MEK5; Alexa488-MEK5 binding to MEKK2 mutant; actives 0.35% (n = 290,000); percent response, % at 10 µM; in the data active = percent response above about 24%, passing the limit was not always enough
UBC13 polyUb: UBC13 polyubiquitin chain formation inhibitors, primary screen, biochemical, TR-FRET, uHTS | inhibition, % at 20 µM | actives 0.47% (n = 330,000); in the data active = inhibition above about 45%, passing the limit was not always enough
MEKK2 WT-MEK5: modulators of MEK5 binding to wildtype MEKK2, primary screen, biochemical, multiplex bead flow cytometry, Alexa488-MEK5. Mitogen-activated protein kinase kinase kinase 2 (Homo sapiens), Q9Y2U5. Alexa488-MEK5 binding to MEKK2 WT; actives lie on both sides. binding response (% of control), % at 10 µM. actives 1.1% (n = 290,000); in the data active = binding response below about 67% or above about 130%
Apaf1 inhib: inhibitors of human Apaf-1 apoptosome, primary screen, biochemical, DEVD-Rh110 fluorescence, uHTS. Apoptotic protease-activating factor 1 (Homo sapiens), O14727. actives 0.71% (n = 330,000). inhibition, % at 20 µM. reconstituted apoptosome caspase-3 activity; active = inhibition of at least 40% at 20 µM;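 note: plate controls were DMSO wells for no effect and DEVD-CHO caspase inhibitor wells for full effect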
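Medium: Hepes buffer, pH 7.5 / System: biochemical Apaf-1 apoptosome reconstitution / Measured by: Rh110 fluorescence, excitation 480 nm, emission 540 nm / Times: compound with Apaf-1, dATP, procaspase-3 30 min, then 50 min reaction, room temperature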
MEKK3 PB1 HTS: modulators of MEKK3-MEK5 PB1 binding, primary screen, biochemical, wildtype MEKK3, multiplex bead flow cytometry, Alexa488-MEK5; bead-based flow cytometry, Alexa488-MEK5 binding to MEKK3; actives lie on both sides; 0 = blocked by unlabeled MEK5, 100 = vehicle; actives 1.4% (n = 290,000); Mitogen-activated protein kinase kinase kinase 3 (Homo sapiens), Q99759; AID 1529, 2009; binding response (% of control), % at 10 µM;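 active = binding response more than 3 SD above or below the average of its plate-row segment, actives on both sides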;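 note: Alexa488 bead fluorescence after subtracting the streptavidin-only scavenger bead signal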
Target sequence (Q99759 whole entry, looked up): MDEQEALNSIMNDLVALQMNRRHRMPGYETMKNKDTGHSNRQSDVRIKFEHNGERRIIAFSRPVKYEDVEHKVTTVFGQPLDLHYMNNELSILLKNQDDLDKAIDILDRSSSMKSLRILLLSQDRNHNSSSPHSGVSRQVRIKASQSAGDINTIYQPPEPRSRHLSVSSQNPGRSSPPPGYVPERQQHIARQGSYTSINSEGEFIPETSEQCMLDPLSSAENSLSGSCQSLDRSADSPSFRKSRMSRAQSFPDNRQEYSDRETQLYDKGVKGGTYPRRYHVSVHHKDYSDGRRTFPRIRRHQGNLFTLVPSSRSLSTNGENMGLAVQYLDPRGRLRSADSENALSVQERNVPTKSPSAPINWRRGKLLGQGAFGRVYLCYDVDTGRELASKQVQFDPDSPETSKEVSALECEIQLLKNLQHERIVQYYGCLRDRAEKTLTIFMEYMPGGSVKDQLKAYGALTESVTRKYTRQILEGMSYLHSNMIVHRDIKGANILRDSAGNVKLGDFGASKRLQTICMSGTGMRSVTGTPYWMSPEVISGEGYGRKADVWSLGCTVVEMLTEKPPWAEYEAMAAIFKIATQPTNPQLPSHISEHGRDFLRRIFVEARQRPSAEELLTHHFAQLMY
MEKK2wt confirm: modulators of MEK5 binding to wildtype MEKK2, confirmation, biochemical, single concentration, multiplex bead flow cytometry | actives 2.4% (n = 5,900) | Alexa488-MEK5 binding to MEKK2 WT; actives lie on both sides | shares compounds with MEKK3 PB1 HTS | binding response (% of control), % at 10 µM; in the data active = binding response below about 16% or above about 210%; inactive = in between
MEKK2mut-MEK5: mutant MEKK2 PB1-MEK5 binding signal retest – biochemical, single concentration, multiplex bead flow cytometry, confirmation | AID 1893, 2009 | actives 2% (n = 5,900) | shares compounds with MEKK3 PB1 HTS | percent response, % at 10 µM | Alexa488-MEK5 binding to MEKK2 mutant; in the data active = percent response mostly above about 71%, no sharp cut-off; inactive = mostly below about 38%;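 note: higher means compound restores mutant binding toward wildtype level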
MEKK3-MEK5 inh: MEKK3 wild-type PB1 binding to MEK5, inhibitors, confirmation, biochemical, bead multiplex flow cytometry, single concentration, wildtype | shares compounds with MEKK3 PB1 HTS | Alexa488-MEK5 binding to MEKK3; stronger effect = lower value | binding response (% of control), % at 10 µM | actives 1.8% (n = 5,900);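 active = binding response below 72% of control, or above a set upper limit, though filed actives all read lower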;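 note: 100% = DMSO only wells and 0% = binding blocked by excess unlabeled MEK5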
An asterisk follows results filed as active; . = not tested or not shown; [ ] = remark or other dose.

SMILES	MEKK2mut PB1 HTS	UBC13 polyUb	MEKK2 WT-MEK5	Apaf1 inhib	MEKK3 PB1 HTS	MEKK2wt confirm	MEKK2mut-MEK5	MEKK3-MEK5 inh
Cc1ccc(C(=O)c2cc([N+](=O)[O-])ccc2N2CCOCC2)cc1	2	.	102	.	105	.	.	.
COc1cccc(N2CCN(C(=O)NC3CCCCC3)CC2)c1	4	-6	106	-2	104	.	.	.
O=C(COC(=O)CSc1nnc(-c2ccc(Cl)cc2)o1)NCc1ccc2c(c1)OCO2	-12	-3	85	9	81*[inhibitor]	102	-2	102
CCCCN(C(=O)c1cc2c(s1)CCC2)c1c(N)n(CCCC)c(=O)[nH]c1=O	.	-7	.	6	.	.	.	.
CCCCN1CN(Cc2ccccc2)CNC1=S	-1	-9	96	3	108	.	.	.
OC(CN1CCCC1)Cn1ccc2ccccc21 (centres undefined)	31*	10	146*	18	101	163	33	105
Cc1nnsc1-c1nnc(SCC(=O)c2ccccc2)n1C1CC1	-2	1	98	-5	98	.	.	.
Cc1cc(NCCCN2CCOCC2)n2ncc(-c3ccc(Cl)cc3)c2n1	23	15	147*	21	109	133	19	112
Cc1ccc(Cl)cc1NC(C#N)c1ccccc1 (centres undefined)	24	-4	115	6	129*	104	-1	102
CCC(CC)N1CCN(C(=O)c2cc(OC)c(OC)c(OC)c2)CC1	5	-4	105	-13	102	.	.	.
Cc1ccc(NC(=O)CSc2nnc(-c3cccnc3)s2)cc1	2	4	103	0	8.0*[inhibitor]	103	-1	105
COc1ccc(/C=N/NC2=NCCCCC2)c(OC)c1	-12	-5	88	19	101	.	.	.
COc1ccc(SC[C@H](Cc2ccccc2)N2CC[C@@H](C)CCC2=O)cc1	.	8	.	20	.	.	.	.
CC1CCCCN1CCNC(=O)c1cc2c(-c3ccccc3F)nn(C)c2s1 (centres undefined)	24*	10	128	18	112	118	33	105
Cc1ccc2cc(C3CC(c4ccco4)=NN3S(C)(=O)=O)c(Cl)nc2c1 (centres undefined)	-11	0	79	7	83	.	.	.
Cc1cc(NS(C)(=O)=O)c(=O)n(Cc2cccc(F)c2)c1	8	-6	20*[inhibitor]	-14	98	102	-1	102
COc1cc2[nH]c3c(Cl)ncnc3c2cc1OC	1	27	94	9	71*[inhibitor]	108	14	103
CCOC(=O)[C@@H](C)N(Cc1ccc(OC)cc1)S(=O)(=O)N(Cc1ccccc1)[C@H](C(=O)OC)C(C)C	.	13	.	10	.	.	.	.
COc1ccc(/C=N/NC(=O)COc2cc(C)cc(C)c2)cc1COC(C)=O	-1	7	95	5	97	.	.	.

Bioassay records as filed in PubChem BioAssay.
